Results from ChEMBL document CHEMBL4373727, “Thienopyrimidinone Derivatives That Inhibit Bacterial tRNA (Guanine37-N1)-Methyltransferase (TrmD) by Restructuring the Active Site with a Tyrosine-Flipping Mechanism” (J Med Chem, 2019).
Converted amounts (≈) assume the structure as drawn. The source made the active and inactive calls. Unless noted, the rule behind the calls is not given here.

Key:
Enterococcus faecalis [1] = assay: Bactericidal activity against Enterococcus faecalis ATCC 51299 assessed as reduction in CFU at 1 to 4 times MIC90 incubated for 24 hrs; assay type: functional, organism-based
Pseudomonas aeruginosa [2] = assay: Antibacterial activity against Pseudomonas aeruginosa PA14 incubated for 24 hrs by serial broth microdilution method; assay type: functional, organism-based
Procedure, shortened: (§1)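 Log-phase cultures from four colonies grown overnight at 37 °C, inoculated at ~5×10^5 cells/mL in cation-adjusted Mueller–Hinton broth with serially diluted compound. Grown 24 h at 37 °C, then OD600 read. MIC50/MIC90 are the concentrations giving 50%/90% growth inhibition relative to drug-free controls. Two independent experiments in duplicate.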

Salmonella enteritidis [3] = assay: Bactericidal activity against Salmonella enteritidis ATCC 13076 assessed as reduction in CFU at 1 to 4 times MIC90 incubated for 24 hrs; assay type: functional; conditions: Salmonella enterica subsp. enterica serovar Enteritidis
Salmonella enteritidis [4] = assay: Antibacterial activity against Salmonella enteritidis ATCC 13076 incubated for 24 hrs by serial broth microdilution method; assay type: functional; conditions: Salmonella enterica subsp. enterica serovar Enteritidis; procedure, shortened: as §1
[5] = target: T1, tRNA (guanine-N(1)-)-methyltransferase (Pseudomonas aeruginosa (strain ATCC 15692 / DSM 22644 / CIP 104116 / JCM14847 / LMG 12228 / 1C / PRS 101 / PAO1)) (UniProt Q9HXQ1); assay: Inhibition of Pseudomonas aeruginosa tRNA (guanine(37)-N1)-methyltransferase (Leu5 to Asp25 residues) expressed in Escherichia coli BL21 (DE3) Rosetta T1R cells assessed as reduction in S-adenosyl-L-homocysteine production preincubated for 30 mins followed by 1.5 to 15 uM of tRNALeu(CAG) substrate and SAM addition and measured after 60 mins by MTase-Glo assay
T1 sequence (whole entry): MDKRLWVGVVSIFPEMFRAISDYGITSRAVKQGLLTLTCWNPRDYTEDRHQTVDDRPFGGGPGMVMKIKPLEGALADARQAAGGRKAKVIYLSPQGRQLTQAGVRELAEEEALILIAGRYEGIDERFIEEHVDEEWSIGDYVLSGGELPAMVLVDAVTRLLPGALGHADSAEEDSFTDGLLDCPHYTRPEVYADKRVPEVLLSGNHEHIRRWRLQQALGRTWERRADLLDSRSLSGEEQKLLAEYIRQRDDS

Streptococcus pneumoniae = assay: Bactericidal activity against Streptococcus pneumoniae ATCC 49619 assessed as reduction in CFU at 1 to 4 times MIC90 incubated for 24 hrs; assay type: functional; conditions: ATCC 49619, 24 h, read-out: MBC99.9
Pseudomonas aeruginosa [6] = assay: Bactericidal activity against Pseudomonas aeruginosa PA14 assessed as reduction in CFU at 1 to 4 times MIC90 incubated for 24 hrs; assay type: functional, organism-based
Acinetobacter baumannii = assay: Antibacterial activity against Acinetobacter baumannii ATCC 17961 incubated for 24 hrs by serial broth microdilution method; assay type: functional; conditions: ATCC 17961, 24 h; procedure, shortened: as §1
Enterococcus faecalis [7] = assay: Antibacterial activity against Enterococcus faecalis ATCC 51299 incubated for 24 hrs by serial broth microdilution method; assay type: functional, organism-based
Procedure, shortened: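 Broth microdilution in brain heart infusion broth, ~5×10^5 cells/mL log-phase inoculum, serial compound dilutions, 24 h at 37 °C, OD600 read-out. MIC50/MIC90 are the concentrations giving 50%/90% growth inhibition relative to drug-free controls. Two independent experiments in duplicate.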

Erythrocyte = assay: Hemolytic activity in human RBC at 100 uM measured after 1 hr; assay type: ADME, cell-based
Procedure, shortened: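 Fresh human RBCs were PBS-washed and resuspended to OD600 24, then mixed 1:1 by volume with compound serially diluted in PBS. Incubated 1 h at 37 °C without shaking and centrifuged at 1000g for 15 min. Triton X-100 served as positive control. Run in triplicate.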

Staphylococcus aureus = assay: Antibacterial activity against methicillin-resistant Staphylococcus aureus ATCC 43300 incubated for 24 hrs by serial broth microdilution method; assay type: functional; conditions: ATCC 43300, 24 h
Procedure, shortened: (§2)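 Growth read by OD600. MRSA in cation-adjusted Mueller–Hinton broth, M. smegmatis in complete 7H9. MIC50 and MIC90 are 50% and 90% growth inhibition versus drug-free controls. Two independent experiments, each in duplicate.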

Escherichia coli = assay: Bactericidal activity against Escherichia coli BW25113 assessed as reduction in CFU at 1 to 4 times MIC90 incubated for 24 hrs; assay type: functional, organism-based
Klebsiella pneumoniae = assay: Antibacterial activity against Klebsiella pneumoniae ATCC 13883 incubated for 24 hrs by serial broth microdilution method; assay type: functional, organism-based; procedure, shortened: as §1
[8] = test system: Mycolicibacterium smegmatis; assay: Antibacterial activity against Mycolicibacterium smegmatis MC2 155 incubated for 24 hrs by serial broth microdilution method; assay type: functional; conditions: MC2 155, 24 h; procedure, shortened: as §2
[9] = test system: Mycolicibacterium smegmatis; assay: Bactericidal activity against Mycolicibacterium smegmatis MC2 155 assessed as reduction in CFU at 1 to 4 times MIC90 incubated for 24 hrs; assay type: functional; conditions: MC2 155, 24 h, read-out: MBC99.9
[10] = Selectivity ratio of Kd for full length Staphylococcus aureus tRNA (guanine(37)-N1)-methyltransferase expressed in Escherichia coli BL21 (DE3) to Kd for Pseudomonas aeruginosa tRNA (guanine(37)-N1)-methyltransferase (Leu5 to Asp25 residues) expressed in Escherichia coli BL21 (DE3) Rosetta T1R cells
[11] = target: T2, tRNA (guanine-N(1)-)-methyltransferase (Mycobacterium tuberculosis (strain ATCC 25618 / H37Rv)) (UniProt P9WFY7); assay: Binding affinity to full length Mycobacterium tuberculosis tRNA (guanine(37)-N1)-methyltransferase expressed in Escherichia coli BL21 (DE3) assessed as thermal stabilization of protein by measuring change in melting temperature at 0.1 mM by SYPRO orange based thermal shift assay
T2 sequence (whole entry): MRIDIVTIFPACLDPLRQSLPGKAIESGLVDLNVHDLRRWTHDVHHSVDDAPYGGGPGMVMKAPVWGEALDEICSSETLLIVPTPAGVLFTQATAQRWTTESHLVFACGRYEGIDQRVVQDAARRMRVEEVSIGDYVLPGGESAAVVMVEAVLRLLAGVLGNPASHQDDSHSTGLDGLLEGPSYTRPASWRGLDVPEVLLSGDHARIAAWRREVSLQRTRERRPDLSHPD
Procedure, shortened: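 Thermal shift: 4 μM TrmD with 5× SYPRO Orange and ligand in 50 mM Tris-HCl pH 8, 150 mM NaCl, 1 mM MgCl2, 1 mM DTT, 0.05% Tween-20. Buffer-only control. Heated from 25 to 95 °C in a real-time PCR instrument, and Tm taken as the unfolding midpoint. Ligand levels: SAH 2 mM, inhibitors 0.1 mM.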

With CCCCCCCCNCc1ccc(CNC(=O)c2csc3nc[nH]c(=O)c23)cc1 the MBC99.9 (Enterococcus faecalis [1]) was “inactive”, the MIC50 (Pseudomonas aeruginosa [2]) was “inactive” and the MIC90 (Pseudomonas aeruginosa [2]) was “inactive”. For the same compound, the MBC99.9 (Salmonella enteritidis [3]) was “inactive”, the MIC50 (Salmonella enteritidis [4]) was “inactive” and the MIC90 (Salmonella enteritidis [4]) was “inactive”. For the same compound, the inhibition [5] was “Dose-dependent effect”, the MBC (Streptococcus pneumoniae) was over 100 µM and the MBC99.9 (Pseudomonas aeruginosa [6]) was “inactive”. The MIC50 (Acinetobacter baumannii) was 62 µM (≈ 26.4 µg/mL), the MIC90 (Acinetobacter baumannii) was 95 µM (≈ 40.5 µg/mL) and the MIC50 (Enterococcus faecalis [7]) was “inactive”. The MIC90 (Enterococcus faecalis [7]) was “inactive”, the Activity (Erythrocyte) was “Non-Toxic” and the MIC50 (Staphylococcus aureus) was 31 µM (≈ 13.2 µg/mL). The MIC90 (Staphylococcus aureus) was 36 µM (≈ 15.4 µg/mL), the MBC99.9 (Escherichia coli) was “inactive” and the MIC50 (Klebsiella pneumoniae) was “inactive”. For the same compound, the MIC90 (Klebsiella pneumoniae) was “inactive”, the MIC50 [8] was 58 µM (≈ 24.7 µg/mL) and the MBC [9] was over 100 µM.
NC1CCN(Cc2ccc(CNC(=O)c3csc4nc[nH]c(=O)c34)cc2)CC1 showed a Ratio [10] of 100 to 300 and a ΔTm [11] of 1 to 13 °C.
